This is an account of results in ChEMBL document CHEMBL1949637, “Anticancer effects of the metabolic products of the resveratrol analogue, DMU-212: structural requirements for potency” (Eur J Med Chem, 2011).

SMILES strings stand for the structures. Activity calls are given as the source filed them. No cut-off for these calls is given here.

Type in all cases: functional, cell-based
Assay [1] relates to HepG2. Kind of assay: Cytotoxicity against human HepG2 cells up to 20 uM after 96 hrs by MTT assay. On the technique in general: Tetrazolium assays rely on reduction of a dye to a coloured formazan, in cell work by metabolically active cells.
Assay [2] relates to MCF7. Kind of assay: Cytotoxicity against human MCF7 cells up to 20 uM after 96 hrs by MTT assay.
For assay [3], the system named is MCF7. Put plainly: Antimitotic activity in human MCF7 cells assessed as decrease in localization of beta-tubulin expression around cell nucleus at 30 uM after 48 hrs by immunofluorescence staining. A digest of the protocol:
(§1)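 MCF-7 cells seeded on coverslips in 24-well plates, 8 × 10⁴ cells/well, exposed to 10 or 30 μM for 24 or 48 h. Fixed, permeabilised, then stained 1 h at room temperature with anti-β-tubulin (1:200 in PBS/1% FBS). Secondary was AlexaFluor-conjugated anti-mouse IgG (1:500), 1 h in the dark. Read by fluorescence microscopy.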

Assay [4] concerns HepG2. Put plainly: Cytotoxicity against human HepG2 cells after 96 hrs by MTT assay. The settings on record: HepG2, 96 h. Put shortly: (§2)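 Cells plated in 96-well plates and allowed 24 h growth. Medium was replaced with serial dilutions, 0.079–20 μM, for 96 h. Viability read spectrophotometrically by MTT reduction. IC₅₀ values taken from at least 3 experiments. MCF-7 cells were kept in RPMI-1640 and HepG2/HeLa in DMEM, each with 10% heat-inactivated FCS.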

For assay [5], the system named is MCF7. Kind of assay: Upregulation of p53 protein expression in human MCF7 cells after 24 hrs by Western blot analysis. A digest of the protocol:
(§3)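 MCF-7 or HepG2 cells seeded at 3 × 10⁵ cells/mL in 6-well plates and treated 24 h at 37 °C with 0, 30, 40 or 50 μM. Lysed in buffer with protease inhibitors and 1 mM DTT, then sonicated. Lysates run on SDS-PAGE (10% resolving gel), wet-blotted to PVDF and probed overnight at 4 °C. Antibodies were anti-β-tubulin 1:400, p53 1:200, cyclin D1 1:200; β-actin 1:400 served as loading reference. Detection by ECL.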
A general note: Immunoblotting shows a protein as a band on a membrane.

Assay [6] relates to HepG2. Kind of assay: Upregulation of p53 protein expression in human HepG2 cells after 24 hrs by Western blot analysis. Put shortly: as §3
The test system of assay [7] is MCF7. Kind of assay: Induction of apoptosis in human MCF7 cells assessed as nuclear fragmentation at 10 uM after 24 hrs using DAPI staining by immunofluorescence method. A digest of the protocol: (§4)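 MCF-7 cells grown on coverslips (8 × 10⁴ cells/well) and treated 24 h at 10 or 30 μM. Fixed, permeabilised and processed as for β-tubulin immunostaining. DAPI working solution applied at 1:100 for 5 min. Fragmented nuclei scored by fluorescence microscopy.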

Assay [8] concerns MCF7. Kind of assay: Cell cycle arrest in human MCF7 cells assessed as accumulation at G2/M phase at 10 uM after 24 hrs using propidium iodide staining by flow cytometry. A digest of the protocol:
(§5)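 Cells cultured in T75 flasks, serum-starved 24 h, then exposed to 10 μM for 24 h. Trypsinised, washed in PBS and fixed in 70% ethanol for at least 2 h. Stained with propidium iodide 50 μg/mL containing RNase A 100 μg/mL. DNA content read by flow cytometry on at least 10,000 events. Percentage of cells in each phase recorded.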

Assay [9] has as its system MCF7. Kind of assay: Antimitotic activity in human MCF7 cells assessed as decrease in localization of beta-tubulin expression around cell nucleus at 30 uM after 24 hrs by immunofluorescence staining. Put shortly:
as §1

Assay [10] relates to HeLa. Kind of assay: Cytotoxicity against human HeLa cells after 96 hrs by MTT assay. A digest of the protocol: as §2
For assay [11], the system named is HeLa. Put plainly: Cell cycle arrest in human HeLa cells assessed as accumulation at G2/M phase at 10 uM after 24 hrs using propidium iodide staining by flow cytometry. A digest of the protocol: as §5
Assay [12] concerns MCF7. Kind of assay: Induction of apoptosis in human MCF7 cells assessed as nuclear fragmentation at 30 uM after 24 hrs using DAPI staining by immunofluorescence method. A digest of the protocol:
as §4

In assay [13] the test system is MCF7. Kind of assay: Cytotoxicity against human MCF7 cells after 96 hrs by MTT assay. The settings on record: MCF7, 96 h. Put shortly:
as §2

The test system of assay [14] is HepG2. Put plainly: Downregulation of beta-tubulin expression in human HepG2 cells at >30 uM after 24 hrs by Western blot analysis. A digest of the protocol:
as §3

For assay [15], the system named is HepG2. Put plainly: Downregulation of cyclin D1 expression in human HepG2 cells after 24 hrs by Western blot analysis. A digest of the protocol:
as §3

Assay [16] concerns MCF7. Kind of assay: Antimitotic activity in human MCF7 cells assessed as effect on beta-tubulin distribution at 10 uM after 24 hrs by immunofluorescence staining. Put shortly:
as §1

Assay [17] deals with MCF7. Put plainly: Cell cycle arrest in human MCF7 cells assessed as accumulation at G1 phase at 10 uM after 24 hrs using propidium iodide staining by flow cytometry. A digest of the protocol:
as §5

Assay [18] has as its system HepG2. Kind of assay: Cell cycle arrest in human HepG2 cells assessed as accumulation at G2/M phase at 10 uM after 24 hrs using propidium iodide staining by flow cytometry. A digest of the protocol: as §5
For orientation: In flow cytometry, cells or beads pass a laser one at a time.

Assay [19] relates to MCF7. Put plainly: Cell cycle arrest in human MCF7 cells assessed as accumulation at S phase at 10 uM after 24 hrs using propidium iodide staining by flow cytometry. A digest of the protocol: as §5
The subject of assay [20] is MCF7. Kind of assay: Downregulation of beta-tubulin expression in human MCF7 cells at >30 uM after 24 hrs by Western blot analysis. Put shortly: as §3
Assay [21] relates to MCF7. Kind of assay: Downregulation of cyclin D1 expression in human MCF7 cells after 24 hrs by Western blot analysis. A digest of the protocol: as §3
For assay [22], the system named is HepG2. Put plainly: Cell cycle arrest in human HepG2 cells assessed as accumulation at G1 phase at 10 uM after 24 hrs using propidium iodide staining by flow cytometry. A digest of the protocol: as §5
The test system of assay [23] is HepG2. Put plainly: Cell cycle arrest in human HepG2 cells assessed as accumulation at S phase at 10 uM after 24 hrs using propidium iodide staining by flow cytometry. Put shortly:
as §5

Assay [24] has as its system MCF7. Kind of assay: Induction of apoptosis in human MCF7 cells assessed as increase of ratio of Bax to Bcl-xL mRNA level at 30 to 40 uM after 24 hrs by RT-PCR analysis.
Assay [25] deals with HepG2. Kind of assay: Induction of apoptosis in human HepG2 cells assessed as increase of ratio of Bax to Bcl-xL mRNA level at 20 to 40 uM after 24 hrs by RT-PCR analysis.
Assay [26] relates to HepG2. Kind of assay: Induction of apoptosis in human HepG2 cells assessed as effect on Bcl-xL mRNA level after 24 hrs by RT-PCR analysis.
The subject of assay [27] is HepG2. Kind of assay: Induction of apoptosis in human HepG2 cells assessed as upregulation of Bax mRNA level after 24 hrs by RT-PCR analysis.
Assay [28] deals with MCF7. Kind of assay: Induction of apoptosis in human MCF7 cells assessed as upregulation of Bax mRNA level after 24 hrs by RT-PCR analysis.
Assay [29] deals with MCF7. Kind of assay: Induction of apoptosis in human MCF7 cells assessed as down-regulation of Bcl-xL mRNA level after 24 hrs by RT-PCR analysis.

Broadly, the IC50 is the concentration that inhibits the measured activity by half. A higher IC50 goes with lower potency.

For `COc1ccc(/C=C/c2cc(O)c(OC)c(OC)c2)cc1`, the result with HepG2 [1] and in the assay on MCF7 [2] was inactive.

Regarding `COc1ccc(/C=C/c2cc(OC)c(OC)c(OC)c2)cc1`, the outcome with MCF7 [3], in the assay with MCF7 [8], in the assay on MCF7 [9], in the assay with HeLa [10], in the assay with HeLa [11] and in the assay on MCF7 [12] was Active. For the same compound, the result with HepG2 [14], with MCF7 [17], with HepG2 [18], in the assay with MCF7 [19], in the assay with MCF7 [20] and in the assay on HepG2 [22] was Active. In addition, the result in the assay with HepG2 [23] was Active. Besides, the IC50 with HepG2 [4] and in the assay on MCF7 [13] was 300 nM throughout. The Activity result in the assay on MCF7 [5], in the assay with HepG2 [6], in the assay on HepG2 [15] and with MCF7 [21] was “Dose-dependent effect” in each case. The result with MCF7 [7] and with MCF7 [16] was inactive.

As to `COc1ccc(/C=C/c2cc(OC)c(O)c(OC)c2)cc1`, the result in the assay on HepG2 [1] and in the assay on MCF7 [2] was inactive.

Turning to `COc1ccc(/C=C/c2cc(OC)c(OC)c(OC)c2)cc1O`, the outcome in the assay with MCF7 [3], with MCF7 [24], in the assay on HepG2 [25], with HepG2 [1], in the assay on MCF7 [8] and with MCF7 [9] was Active. For the same compound, the outcome in the assay on HeLa [10], with HeLa [11], in the assay with MCF7 [12], in the assay with HepG2 [14], in the assay with MCF7 [17] and in the assay on HepG2 [18] was Active. For the same compound, the outcome with MCF7 [29], with MCF7 [19], in the assay on MCF7 [20], in the assay on MCF7 [2], in the assay on HepG2 [22] and in the assay on HepG2 [23] was Active. Besides, the outcome with HepG2 [26], with MCF7 [7] and in the assay with MCF7 [16] was inactive. Besides, the Activity entry in the assay with MCF7 [5], with HepG2 [6], in the assay with HepG2 [27], with HepG2 [15], in the assay with MCF7 [28] and with MCF7 [21] was “Dose-dependent effect” throughout.

On to `COc1cc(/C=C/c2ccc(O)cc2)cc(OC)c1OC`, for which the outcome in the assay with HepG2 [1] and in the assay with MCF7 [2] was inactive.
